These results are taken from PMC12700136 (Journal of medicinal chemistry, 2025).

The target of assay [1] is T1, ClpP (Homo sapiens, UniProt Q16740). The assay can be described thus: Thermal shift assay. It counts as binding. The conditions noted are these: MDA-MB-468 lysates; for ClpP binding/stabilization by TSA (comparison in words): heated at 67 °C, WB. An outline of the steps: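 Test compound at increasing concentrations added to 10 μg MDA-MB-468 lysate, 15 min at 23 °C. Heated 67 °C for 3 min, precipitated 3 min at 23 °C, spun 14,000 rpm, 20 min, 4 °C. Soluble ClpP detected by anti-ClpP immunoblot against unheated and no-compound controls; quantified as mean ± SD of two independent experiments.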

The target in assay [2] is T1, ClpP. The assay can be described thus: Thermal shift assay. The conditions noted are these: MDA-MB-468 cells treated 30 min. It counts as cell-based. Summed up: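 MDA-MB-468 cells seeded at 1 million per well the day before, then exposed to test compound for 30 min at 37 °C. Washed in PBS, scraped into PBS with […] inhibitors, heated 67 °C for 3 min, lysed by freeze–thaw, spun 14,000 rpm 20 min at 4 °C. Soluble ClpP immunoblotted; normalized quantification, mean ± SD of two independent experiments.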

Assay [3] deals with purified human ClpP (hClpP) (Homo sapiens, UniProt Q16740). As to the kind of experiment: Differential scanning fluorimetry. The format is binding. Conditions: vs DMSO. An outline of the steps: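 Human ClpP lacking mitochondrial sequence, expressed in E. coli BL21(DE3) as N-terminal 2x(His6-thrombin)-SUMO-TEV fusion (1 mM IPTG, 4 h, 37 °C), cobalt-resin purified. Protein at 0.5 mg/mL final in 25 mM Tris-HCl pH 7.5 with SYPRO Orange; held 25 °C 2 min, ramped 25–95 °C at 0.05 °C/s. ΔTm versus DMSO; mean ± SD, four independent experiments.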

For a further assay, the system named is DAP13. The assay can be described thus: DAP13 degradation assay. The format is cell-based, human. The conditions noted are these: 24 h, MDA-MB-468 cells.
Assay [4] deals with MDA-MB-468 cells. The assay can be described thus: Seahorse mitochondrial respiration assay. The format is cell-based, human. The conditions noted are these: 50 nM for 12, 24 and 48 h. An outline of the steps: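 Cells were plated at 250,000 per well and treated for 12, 24 or 48 h. One hour before reading, medium was changed to XF DMEM (1 mM pyruvate, 2 mM glutamine, 10 mM glucose, pH 7.4). The Mito Stress Test used final 1 μM oligomycin, 1 μM FCCP and 0.5 μM antimycin A. OCR was read at baseline and after sequential oligomycin, FCCP and rotenone additions.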

The subject of assay [5] is MDA-MB-468 cells. As to the kind of experiment: Western blot analysis of apoptosis markers. The format is cell-based, human. The conditions noted are these: 1 μM, 72 h. An outline of the steps:
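MDA-MB-468 cells exposed to vehicle or 1 μM test compound for 72 h. Lysates probed by immunoblot for apoptosis markers including caspase-3. Blots representative of two independent experiments.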

Assay [6] concerns MDA-MB-468 cells. As to the kind of experiment: Flow-cytometry-based apoptosis detection. It counts as cell-based, human. The conditions noted are these: 1 μM, 72 h. An outline of the steps:
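MDA-MB-468 cells given DMSO or 1 μM test compound for 72 h at 37 °C, 5% CO2. Washed twice in FACS buffer (50 mM PBS, 2 mM EDTA, 2% FBS), stained with fixable viability dye eFluor 780 for 30 min at 4 °C, washed, then analysed by flow cytometry for dead-cell labelling.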

In assay [7] the test system is MDA-MB-468 cells. As to the kind of experiment: Viability assay. It counts as cell-based, human. Conditions: read-out: IC50 (viability); MDA-MB-468 (wild-type), 72 h. An outline of the steps: (§1)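 Cells (DMEM/F12 + GlutaMax, 10% FBS, 1% pen-strep) seeded at 5,000 per well 24 h before dosing, in quadruplicate. Medium replaced with test compound-containing medium for 72 h. Viability read after 3 h AlamarBlue incubation by colorimetric change, normalized to vehicle control. IC50 from curves; mean ± SD of three independent experiments.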

The next assay relates to MDA-MB-231 cells. As to the kind of experiment: Viability assay. The format is cell-based, human. Conditions: read-out: IC50 (viability); MDA-MB-231, 72 h. Summed up:
as §1

The test system of another assay is SK-BR-3 cells. The assay can be described thus: Viability assay. The format is cell-based, human. The conditions noted are these: read-out: IC50 (viability); SK-BR-3, 72 h. An outline of the steps: as §1
A further assay relates to MCF-7 cells. The assay can be described thus: Viability assay. The conditions noted are these: read-out: IC50 (viability); MCF-7, 72 h. It counts as cell-based, human. Summed up:
as §1

For another assay, the system named is BT-474 cells. As to the kind of experiment: Viability assay. The format is cell-based, human. The conditions noted are these: read-out: IC50 (viability); BT-474, 72 h. Summed up: as §1
In assay [8] the test system is ONC212-resistant MDA-MB-468 cells. As to the kind of experiment: Viability assay. The format is cell-based, human. An outline of the steps:
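Resistant MDA-MB-468 line selected by continuous 50 nM reference ClpP agonist, medium changed every 3 days. Cells expanded drug-free and re-exposed over several cycles until growth exceeded death. Wild-type and resistant cells seeded at 5,000 per well, quadruplicate, and dosed 72 h. AlamarBlue read after 3 h, normalized to vehicle; mean ± SD, three independent experiments.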

pIC50: −log10 of the molar value. A value given as a limit tells only on which side of the number the result lay.

T1 sequence (Q16740 57-277): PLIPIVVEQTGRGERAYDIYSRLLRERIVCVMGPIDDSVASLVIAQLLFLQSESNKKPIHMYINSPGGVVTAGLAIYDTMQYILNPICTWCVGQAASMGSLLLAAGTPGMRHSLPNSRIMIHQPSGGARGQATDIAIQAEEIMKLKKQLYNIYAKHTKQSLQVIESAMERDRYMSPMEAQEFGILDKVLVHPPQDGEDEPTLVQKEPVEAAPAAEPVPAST
Sequence of purified human ClpP (hClpP) (Q16740 57-277): as above

As for `CN(C)CCCCCc1cc(C(F)(F)F)ccc1CN1C(=O)C2=C(CCN(Cc3cccc(C#N)c3)C2)N2CCN=C12` [Compound 7, 3-((4-(2-(5-(Dimethylamino)pentyl)-4-(trifluoromethyl)-benzyl)-5-oxo-1,2,4,5,8,9-hexahydroimidazo[1,2-a]pyrido[3,4-e]pyrimidin-7(6H)-yl)methyl)benzonitrile], the “ClpP binding/stabilization by TSA (comparison in words)” value (from here on “ClpP binding/stabilization by TSA”) on ClpP [1] is recorded as “recovered to the same level as that of compound 2”.
On to `CC(=O)NCCCCCc1cc(C(F)(F)F)ccc1CN1C(=O)C2=C(CCN(Cc3ccccc3)C2)N2CCN=C12` [Compound 5, N-(5-(2-((7-Benzyl-5-oxo-1,2,6,7,8,9-hexahydroimidazo[1,2-a]pyrido[3,4-e]pyrimidin-4(5H)-yl)methyl)-5-(trifluoromethyl)-phenyl)pentyl)acetamide], for which, on ClpP [1], the “ClpP binding/stabilization by TSA” value was “much reduced binding to ClpP”.
As for `CC(=O)NCCOc1cc(C(F)(F)F)ccc1CN1C(=O)C2=C(CCN(Cc3cccc(C#N)c3)C2)N2CCN=C12` [Compound 10, N-(2-(2-((7-(3-Cyanobenzyl)-5-oxo-1,2,6,7,8,9-hexahydroimidazo[1,2-a]pyrido[3,4-e]pyrimidin-4(5H)-yl)-methyl)-5-(trifluoromethyl)phenoxy)ethyl)acetamide], the “ClpP binding/stabilization by TSA” value at ClpP [1] is listed as “decreased ClpP binding compared to 9 but similar to ONC212”.
The same measure, in the same setting: in the case of `NCCCCCc1cc(F)ccc1CN1C(=O)C2=C(CCN(Cc3ccccc3)C2)N2CCN=C12` [Compound 3, 4-(2-(5-Aminopentyl)-4-fluorobenzyl)-7-benzyl-2,4,6,7,8,9-hexahydroimidazo[1,2-a]pyrido[3,4-e]pyrimidin-5(1H)-one] it was “weaker ClpP binding”.
`NCCCCCc1cc(C(F)(F)F)ccc1CN1C(=O)C2=C(CCN(Cc3ccccc3)C2)N2CCN=C12` [Compound 1, 4-(2-(5-Aminopentyl)-4-(trifluoromethyl)benzyl)-7-benzyl-2,4,6,7,8,9-hexahydroimidazo[1,2-a]pyrido[3,4-e]pyrimidin-5(1H)-one]: the “ClpP binding/stabilization by TSA” value on ClpP [1] is reported as “marginally improved binding to ClpP compared to ONC212”.
For the compound `N#Cc1cccc(CN2CCC3=C(C2)C(=O)N(Cc2ccc(C(F)(F)F)cc2CCCCCN)C2=NCCN23)c1` [Compound 2, 3-((4-(2-(5-Aminopentyl)-4-(trifluoromethyl)benzyl)-5-oxo-1,2,4,5,8,9-hexahydroimidazo[1,2-a]pyrido[3,4-e]pyrimidin-7(6H)-yl)methyl)benzonitrile], the “improvement in ClpP binding compared to ONC212 and compound 1” value at ClpP [1] (TSA) is on record as “approximately 2 fold”.
Take `O=C1C2=C(CCN(Cc3ccccc3)C2)N2CCN=C2N1Cc1ccc(C(F)(F)F)cc1` [ONC212, reference compound]: at ClpP [1], the “concentration at which ClpP was stabilized (TSA)” value was at least 2.5 µM. Moreover, the “concentration at which ClpP was stabilized (TSA in live cells)” value on ClpP [2] was 0.63 µM. For the same compound, in assay [3], the “thermal shift of purified hClpP (DSF)” value is reported as “very significant thermal shift”. Also, the DAP13 degraded result with DAP13 (25 nM) is reported as “did not significantly degrade DAP13”. Also, the “DAP13 degradation at high concentrations” value with DAP13 (100, 150 and 200 nM) was “degraded DAP13”. Further, the “effect on basal respiration, ATP generation and maximal respiration” value with MDA-MB-468 cells [4] is “significantly affected these mitochondrial functions only at 48 h”. Further, in the assay on MDA-MB-468 cells [5], the “protein levels of full-length caspase 3 and PARP” value is on record as “reduction”. The “late-stage apoptosis (eFluor 780)” value in the assay with MDA-MB-468 cells [6] is “effectively induced late-stage apoptosis”. The pIC50 (commonly the negative decadic logarithm of the IC50, by convention in mol/L) in the assay on MDA-MB-468 cells [7] is 7.45; in the assay with MDA-MB-231 cells, 7.30; with SK-BR-3 cells it was 6.94; in the assay with MCF-7 cells, 7.20; with BT-474 cells it was 7.49; in [8] (read-out: IC50 (viability), ONC212-resistant MDA-MB-468, 72 h) it was 6.45. For the same compound, the “increase in the IC50 value, resistant vs wild-type cells” value in [8] (ONC212-resistant vs wild-type MDA-MB-468, 72 h) was “approximately 10 fold”.
For the compound `CNC(=O)CN(C)CCCCCc1cc(C(F)(F)F)ccc1CN1C(=O)C2=C(CCN(Cc3cccc(C#N)c3)C2)N2CCN=C12` [Compound 8, 2-((5-(2-((7-(3-Cyanobenzyl)-5-oxo-1,2,6,7,8,9-hexahydroimidazo[1,2-a]pyrido[3,4-e]pyrimidin-4(5H)-yl)-methyl)-5-(trifluoromethyl)phenyl)pentyl)(methyl)amino)-N-methylacetamide], the “ClpP binding/stabilization by TSA” value at ClpP [1] is on record as “recovered to the same level as that of compound 2”.
The same measure, in the same setting: under `CC(=O)NCCCCCc1cc(C(F)(F)F)ccc1CN1C(=O)C2=C(CCN(Cc3cccc(C#N)c3)C2)N2CCN=C12` [Compound 6, N-(5-(2-((7-(3-Cyanobenzyl)-5-oxo-1,2,6,7,8,9-hexahydroimidazo[1,2-a]pyrido[3,4-e]pyrimidin-4(5H)-yl)-methyl)-5-(trifluoromethyl)phenyl)pentyl)acetamide] stands “much reduced binding to ClpP”.
